Screening data (PubChem BioAssay)
PKA-R1A activ – PKA-R1A complex activation; AID 504707; PKA-R1A dissociation, Cy5-IP20 fluorescence polarization; scaled: DMSO 0%, 113 µM cGMP 100%; P00514+P68181; activation, % at 11.4 µM; hit rate 0.083% among 340,000;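 active = percent activation above the mean of all tested compounds plus 3 SD, cut at about 19% in these data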;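 note: higher means more PKAc released from R1A so a rise in polarization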
CDK5 inh – blocks human CDK5/p35 kinase activity. hit rate 0.01% among 330,000. inhibition, % at 10 µM. Q00535+Q15078. Recombinant CDK5/p35, ADP-Glo luminescence, 60 min;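 active = highest replicate inhibition of at least 50% and at least 75% of replicates reaching 50%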;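 note: plate controls were DMSO neutral control for no effect and GW8510 at 10 µM for full effect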
dFosB activator – mouse delta FosB homodimer activation. purified delta FosB, TAMRA-CDK5 oligo fluorescence polarization; percent of positive-control signal above neutral wells. activation, % at 25 µM. hit rate 0.99% among 340,000. AID 493131. P13346;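 active = mean activation above about 17%, with every replicate also reaching it, limit read from the data, passing the limit was not always enough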
SR-BI HDL uptake – inhibitors of mouse SR-BI mediated HDL lipid uptake; ldlA[mSR-BI] CHO cells, DiI-HDL uptake fluorescence, 3 h; inhibition, % at 12.5 µM; hit rate 0.96% among 320,000;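 active = mean replicate inhibition of at least 70% and a set share of replicates each scoring 70 or more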;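 note: 0% = median of neutral control wells and 100% = median of positive control wells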
PKA-R2B act – activates the human PKA-R2B holoenzyme complex. P22694+P31323. PKA-R2B holoenzyme dissociation, Cy5-IP20 fluorescence polarization; R2B truncated from residue 108, S112A mutant; 0% DMSO only, 100% 113 µM cGMP. activation, % at 11.4 µM. hit rate 0.079% among 340,000;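 active = activation above a cutoff set at the mean over all compounds plus 3 SD, cut at about 18% in these data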;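 note: higher means more holoenzyme dissociation and a rise in polarization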
Target sequence (P31323 whole entry, looked up, other chains not shown, the tested form may be a part): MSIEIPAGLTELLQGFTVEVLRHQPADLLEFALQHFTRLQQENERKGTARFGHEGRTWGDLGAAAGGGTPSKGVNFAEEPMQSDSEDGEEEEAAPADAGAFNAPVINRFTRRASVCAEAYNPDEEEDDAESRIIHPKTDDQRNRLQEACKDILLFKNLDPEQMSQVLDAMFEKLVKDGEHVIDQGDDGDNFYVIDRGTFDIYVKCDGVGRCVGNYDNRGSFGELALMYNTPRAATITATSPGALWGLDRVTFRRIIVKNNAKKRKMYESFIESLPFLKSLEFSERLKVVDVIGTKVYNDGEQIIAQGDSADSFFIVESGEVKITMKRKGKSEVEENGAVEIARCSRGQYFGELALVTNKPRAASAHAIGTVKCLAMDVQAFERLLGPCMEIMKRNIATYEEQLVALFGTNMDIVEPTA
SR-BI DiI-HDL act – activators of SR-BI mediated HDL lipid uptake; hit rate 0.096% among 320,000; activation, % at 12.5 µM; CHO ldlA[mSR-BI] cells, DiI-HDL uptake fluorescence, 3 h; 100 = double the neutral-control signal;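 active = mean replicate activation of at least 60% and every replicate at or above 60%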;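 note: 0% = median plate neutral-control signal and 100% = twice that signal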
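Material – SR-BI-overexpressing, LDLR-lacking CHO cells · Medium – BSA-supplemented, HEPES-buffered Ham's F12, pH 7.4 · Doses – single concentration · Times – compound with DiI-HDL co-incubation, 3 h at 37 °C · Measured by – bottom-read fluorescence, 550/595 nm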
The depositor's hits bear a star; ? = inconclusive; nt = no result shown. Compounds with a hit are over-represented: about 2.1% of the library has one in this group of screens.

SMILES	PKA-R1A activ	CDK5 inh	dFosB activator	SR-BI HDL uptake	PKA-R2B act	SR-BI DiI-HDL act
Cc1nnc(NC(=O)c2ccc(N3CCCC3=O)cc2)s1	-11	0	-3	-9	-1	9
CCOC(=O)C1=C(C)NC(=O)C(C#N)C1c1ccco1 (configuration not stated)	-2	-1	-1	-61	-8	61*
Cn1cc(CCC(=O)NCCCc2ccccc2)c2ccccc21	15	1	-3	3	4	-3
COc1cccc(/C=N/N2CCN(C3c4ccccc4-c4ccccc43)CC2)c1O	8	1	-7	72*	-13	-72
COc1ccc(CC(=O)Nc2ccc(C(=O)NCC(C)C)cc2)cc1	0	1	28*	6	2	-6
CCOC(=O)COc1c(Br)cc(/C=C2\SC(=O)N(CC(=O)N3CCCC3)C2=O)cc1OC	-16	1	-2	72*	-2	-72
Cc1cc(C)cc(NC(=O)CN2CCC(NC(=O)c3cccc(F)c3)CC2)c1	-3	0	-4	-1	4	1
Cc1ccc(NC(=O)c2cc(C)nc3ccccc23)cc1	3	-2	-3	18	-4	-18
Cc1ccc(NS(=O)(=O)c2cc([N+](=O)[O-])ccc2NNC(=S)Nc2cc(C)ccc2C)c(C)c1	-10	2	-1	79*	-7	-79
CCOC(=O)C1CCN(C(=O)c2ccccc2NC(=O)C2=C(C)OCCS2)CC1	-10	nt	7	-31	6	31
Cc1cccc(OCC(=O)Nc2ccc3c(C)cc(=O)oc3c2)c1	-5	0	-9	10	-4	-10
O=C(Nc1cccc(S(=O)(=O)N2CCOCC2)c1)c1ccc(Cl)c([N+](=O)[O-])c1	-11	2	-4	35	2	-35
Cc1ccc(C)c(NC(=O)C2CCCN(S(=O)(=O)c3ccc4[nH]c(=O)ccc4c3)C2)c1 (configuration not stated)	-6	0	6	-5	-4	5
CCOc1cc(C)ccc1OCc1nnc(SCC(=O)c2cccc([N+](=O)[O-])c2)n1CC	-9	13	-5	88*	-3	-88
Cc1ccccc1Nc1nc(N)nc(CSc2nc3ccccc3s2)n1	-1	-4	0	24	6	-24
COc1ccc2sc(-c3ccc(N(C)C)cc3)c(C#CCCO)c2c1	18	0	-4	96*	7	-96
CCCc1c(C(=O)N/N=C/c2ccc(OCc3ccccc3)c(OC)c2)nnn1-c1nonc1N	-10	-6	0	76*	0	-76
CCCCc1ccc(N=N/C(C(=O)Nc2ccc(NC(C)=O)cc2OC)=C(/C)O)cc1	5	2	-2	78*	5	-78
CCCCCn1c(N)c(-c2nc3ccccc3s2)c2c([N+](=O)[O-])nn(CC)c(=O)c21	-5	-1	-3	83*	1	-83
COCCn1c(=NC(C)=O)sc2cc([N+](=O)[O-])ccc21	-4	0	3	8	-16	-8
Cc1cccc(N/C(=N/S(=O)(=O)c2ccccc2)c2ccccc2)n1	4	-2	-3	-7	-11	7
Cc1cccc(-n2ncc3c(Nc4ccc(F)cc4)ncnc32)c1	2	1	-4	24	-4	-24
CN(C(=O)COC(=O)c1ccccc1Nc1ccccc1)c1c(N)n(Cc2ccccc2)c(=O)[nH]c1=O	-5	-7	-9	72*	-9	-72
Cc1cc(NC(=O)c2c(F)cccc2Cl)n(-c2nc3ccccc3[nH]2)n1	-14	2	-9	92*	1	-92
Cc1ccn2cc(-c3ccc(O)c(O)c3)nc2c1	-5	10	1	7	1	-7
SMILES	PKA-R1A activ	CDK5 inh	dFosB activator	SR-BI HDL uptake	PKA-R2B act	SR-BI DiI-HDL act
COc1cccc(/C=N/Nc2nc(Nc3ccc([N+](=O)[O-])cc3)nc(N3CCCC3)n2)c1O	nt	-1	67*	87*	nt	-87
CCN1C(=O)C(CC(=O)NCCc2ccccc2)N(NC(=O)c2ccc(Br)cc2)C1=S (configuration not stated)	0	nt	nt	nt	-8	nt
Oc1ccc(C2Nc3cccc4cccc(c34)N2)c(O)c1	-4	0	8	91*	1	-91
COc1cc(CNCCc2ccccc2)ccc1OCC(N)=O	-16	0	1	-64	0	64*
Cc1ccc(C(=O)/C=C/NNC(=O)c2ccccc2O)cc1	-5	1	-13	38	-1	-38
COc1ccc(O)c(/C=N/NC(=O)c2ccc(CSc3nc(C)cc(C)n3)cc2)c1	0	0	3	125*	-3	-125
Cc1cc(C)c2nc(NNC(=O)c3ccc(S(=O)(=O)N4CCCCC4)cc3)sc2c1	5	0	-9	76*	2	-76
Cn1c(CCC(=O)Nc2cc(S(C)(=O)=O)ccc2Cl)nc2cc(S(=O)(=O)N3CCOCC3)ccc21	-1	0	-3	-13	8	13
COc1cc2cc(CCO)oc(=O)c2cc1OC	-16	4	-2	-12	-20	12
CSc1nc2ccc(NC(=O)c3ccc(F)c(F)c3)cc2s1	-5	-1	-8	46	-4	-46
CN(C)c1ccc(C=c2c3ccccc3n3c2cc(-c2ccc(Cl)cc2)[n+]3C)cc1	10	3	50*	-3	4	3
Cc1c(C(c2ccc(C(=O)O)cc2)c2c(C)n(C)n(-c3ccccc3)c2=O)c(=O)n(-c2ccccc2)n1C	9	0	-6	76*	6	-76
Cc1ccc(/C=C2/Sc3ccc(C(=O)NCc4ccccn4)cc3NC2=O)cc1	5	-1	?	-2	7	2
COc1ccc(C(=O)Nc2sc3c(c2C#N)CCN(C(C)=O)C3)cc1	8	0	-9	76*	-8	-76
CN(CCc1ccccc1)C(=O)CC1C(=O)NCCN1Cc1ccccn1 (configuration not stated)	-7	nt	nt	nt	-7	nt
CCOc1ccccc1Nc1nc(-c2sc(NC(=O)c3cccc(Cl)c3)nc2C)cs1	-5	1	6	104*	8	-104
